Reference: publication PMC2880883 (Biochemical pharmacology, 2010)
Entries after “also recorded” stand apart in the source; their conditions may differ. Where two headings read alike, the source gives them in different places.

Assays:
[1] = tested on: A3AR-transfected HL-1 cells; experiment: LDH assay, protection from H2O2-induced cell death, hA3AR-transfected cells; type: cell-based, mouse; details: for Protection against H2O2-induced cytotoxicity in A3AR-transfected HL-1 cells: 750 μM H2O2; for IC50: HL-1, read-out: Protection from cell death induced by H2O2, transfected cells, IC50; for EC50: read-out: Protection of A3 AR-transfected cells against H2O2, EC50 (lactate dehydrogenase release)
[2] = tested on: non-transfected HL-1 cells; experiment: LDH assay, protection from H2O2-induced cell death, untransfected cells; details: for Protection against H2O2-induced cytotoxicity in non-transfected HL-1 cells: 750 μM H2O2, LDH assay
hA3AR [3] = biological target: T1, hA3AR (Homo sapiens, UniProt P0DMS8); experiment: cAMP assay, inhibition of forskolin-stimulated cAMP, CHO cells; type: cell-based
T1 sequence (P0DMS8 1-318): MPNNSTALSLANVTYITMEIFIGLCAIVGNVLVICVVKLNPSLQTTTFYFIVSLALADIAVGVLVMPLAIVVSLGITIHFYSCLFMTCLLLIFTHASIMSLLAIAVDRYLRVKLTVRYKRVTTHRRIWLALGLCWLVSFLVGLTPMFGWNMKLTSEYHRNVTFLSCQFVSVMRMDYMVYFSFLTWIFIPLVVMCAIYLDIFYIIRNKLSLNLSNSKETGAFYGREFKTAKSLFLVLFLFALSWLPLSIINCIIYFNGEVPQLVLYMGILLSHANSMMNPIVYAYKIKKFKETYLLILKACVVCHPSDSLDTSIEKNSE
Outline: (§1)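 Stably transfected CHO cells (A1, A2A or A3AR) were seeded overnight at 37 °C, then given DMEM with 50 mM HEPES, 10 μM rolipram, 3 U/ml adenosine deaminase and rising test compound, for 30 min at 37 °C. For A1/A3, 10 μM forskolin was added for 15 min more; A2A plates were incubated 45 min. Cells were lysed in 0.1 M HCl; cAMP by immunoassay at 405 nm.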

[4] = tested on: A3AR-transfected HL-1 cells; experiment: Luminescent caspase 3/7 assay of H2O2-induced apoptosis; type: cell-based, mouse; details: dendrimer 10 μM 1 h before 400 μM H2O2, 3 h
Outline: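 HL-1 cells transfected with hA3AR were seeded at 30,000 cells/well and incubated overnight at 37 °C, then switched to DMEM with Ca/Mg. Dendrimer (10 μM) was added 1 h before H2O2 (400 μM) and kept throughout, with 3 h at 37 °C. An equal volume of Caspase-Glo 3/7 reagent was added for 90 min at room temperature before reading luminescence. Three independent experiments in triplicate, mean ± SD.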

hA1AR [5] = biological target: T2, hA1AR (Homo sapiens, UniProt P30542); experiment: cAMP assay, inhibition of forskolin-stimulated cAMP, CHO cells; type: cell-based
T2 sequence (P30542 1-326): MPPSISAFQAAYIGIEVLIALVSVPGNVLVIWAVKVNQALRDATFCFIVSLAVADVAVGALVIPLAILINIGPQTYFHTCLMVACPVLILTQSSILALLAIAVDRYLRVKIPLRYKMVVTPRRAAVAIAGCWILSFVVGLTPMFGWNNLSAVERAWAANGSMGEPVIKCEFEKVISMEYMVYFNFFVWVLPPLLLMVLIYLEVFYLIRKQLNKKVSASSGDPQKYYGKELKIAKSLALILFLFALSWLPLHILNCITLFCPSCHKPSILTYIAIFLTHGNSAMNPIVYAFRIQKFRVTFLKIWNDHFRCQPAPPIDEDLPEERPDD
Outline: as §1

hA2AAR [6] = biological target: T3, hA2AAR (Homo sapiens, UniProt P29274); experiment: cAMP assay, stimulation of cAMP, CHO cells; type: cell-based
Outline: as §1

hA1AR [7] = biological target: T2, hA1AR; details: read-out: Binding, Ki, A1; [3H]CCPA; previously reported; cited from earlier work
hA2AAR [8] = biological target: T3, hA2AAR; details: read-out: Binding, Ki, A2A; [3H]CGS21680; previously reported; cited from earlier work
hA3AR [9] = biological target: T1, hA3AR; details: read-out: Binding, Ki, A3; [125I]AB-MECA; previously reported; cited from earlier work
hA1AR [10] = biological target: T2, hA1AR; experiment: Radioligand membrane binding, [3H]CCPA, stably transfected CHO cells; details: read-out: Binding, Ki app, A1, dendrimer concentration, mean ± SEM, n = 3
hA2AAR [11] = biological target: T3, hA2AAR; experiment: Radioligand membrane binding, [3H]CGS21680, stably transfected HEK cells; details: read-out: Binding, Ki app, A2A, dendrimer concentration, mean ± SEM, n = 3
hA3AR [12] = biological target: T1, hA3AR; experiment: Radioligand membrane binding, [125I]AB-MECA, stably transfected CHO cells

T3 sequence (P29274 whole entry): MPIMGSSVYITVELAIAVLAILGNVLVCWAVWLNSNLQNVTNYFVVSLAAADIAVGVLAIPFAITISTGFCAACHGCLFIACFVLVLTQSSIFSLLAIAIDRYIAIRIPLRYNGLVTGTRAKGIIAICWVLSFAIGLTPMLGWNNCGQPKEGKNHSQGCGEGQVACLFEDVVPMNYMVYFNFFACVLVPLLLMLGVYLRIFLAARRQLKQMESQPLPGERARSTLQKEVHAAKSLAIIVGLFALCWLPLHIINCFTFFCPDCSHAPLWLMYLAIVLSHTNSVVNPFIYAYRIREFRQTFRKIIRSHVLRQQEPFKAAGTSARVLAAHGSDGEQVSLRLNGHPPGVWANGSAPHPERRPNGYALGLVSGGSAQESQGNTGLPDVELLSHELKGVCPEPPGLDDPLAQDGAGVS

Molecule: CNC(=O)[C@H]1O[C@@H](n2cnc3c(NCc4cccc(I)c4)nc(Cl)nc32)[C@H](O)[C@@H]1O [Cl-IB-MECA, 2-chloro-N^6-(3-iodobenzyl)-5′-N-methylcarboxamidoadenosine]
- Protection against H2O2-induced cytotoxicity in A3AR-transfected HL-1 cells ([1]; LDH assay): revealed protection
- IC50 ([1]; Mus musculus): 7900 ± 2300 nM
- Protection against H2O2-induced cytotoxicity in non-transfected HL-1 cells [2]: neither IB-MECA nor Cl-IB-MECA gave protection

Molecule: CCNC(=O)[C@H]1O[C@@H](n2cnc3c(N)ncnc32)[C@H](O)[C@@H]1O [NECA, 5′-N-ethylcarboxamidoadenosine]
- EC50 ([1]; 750 μM H2O2, 4 h): 3900 nM
- Protection against H2O2-induced cytotoxicity in non-transfected HL-1 cells [2]: protected; also recorded: protective

Molecule: OC[C@H]1O[C@@H](n2cnc3c(NC4CCCC4)nc(Cl)nc32)[C@H](O)[C@@H]1O [CCPA, 2-Chloro-N^6-cyclopentyladenosine]
- Protection against H2O2-induced cytotoxicity in non-transfected HL-1 cells [2]: did not protect

Molecule: PAMAMG5.5-1(AF488-ED) [compound 7]
- Activity in assay of A3AR-mediated cAMP inhibition at 10 μM (hA3AR [3]; 10 μM): inactive
- Effect on H2O2-induced apoptosis (caspase 3/7 luminescence) [4]: did not significantly decrease; also recorded: not by 7

Molecule: N-(2-Aminoethyl)-ADAC [compound 4]
- Agonist efficacy in cAMP assay, A1AR (inhibition) (hA1AR [5]): potent full agonist
- Agonist efficacy in cAMP assay, A2AAR (stimulation) (hA2AAR [6]): potent full agonist
- Agonist efficacy in cAMP assay, A3AR (inhibition) (hA3AR [3]): potent full agonist
- Ki (hA1AR [7]): 43 ± 5 nM
- Ki (hA2AAR [8]): 300 ± 20 nM
- Ki (hA3AR [9]): 9.5 ± 2 nM

Molecule: CCOC(=O)C1=C(C)NC(c2ccccc2)=C(C(=O)OCc2ccccc2)C1C#Cc1ccccc1 (stereo not drawn) [MRS1191]
- Effect of A3 antagonist on protection afforded by IB-MECA from H2O2-induced cell death ([1]; MRS1191 10 μM 1 h before IB-MECA 30 μM, 750 μM H2O2, 4 h, transfected HL-1 cells): prevented the protection

Molecule: CNC(=O)[C@H]1O[C@@H](n2cnc3c(NCc4cccc(I)c4)ncnc32)[C@H](O)[C@@H]1O [IB-MECA, N^6-(3-iodobenzyl)-5′-N-methylcarboxamidoadenosine]
- Protection against H2O2-induced cytotoxicity in A3AR-transfected HL-1 cells ([1]; LDH assay): revealed protection
- EC50 ([1]; Mus musculus, HL-1, 4 h): 3800 nM
- IC50 ([1]; Mus musculus): 3800 ± 1400 nM
- Protection against H2O2-induced cytotoxicity in non-transfected HL-1 cells [2]: neither IB-MECA nor Cl-IB-MECA gave protection

Molecule: PAMAMG5.5-1(AF488-ED)-60(N-(2-aminoethyl)-ADAC) [compound 8]
- Ki (hA1AR [10]): 140 ± 65 nM
- Ki (hA2AAR [11]): 80 ± 17 nM
- Ki (hA3AR [12]; read-out: Binding, Ki app, A3, [125I]AB-MECA, dendrimer concentration, mean ± SEM, n = 3): 15 ± 4 nM
- Selectivity for the A3AR in binding (hA3AR [12]; versus A1 and A2AARs): only slightly selective
- Selectivity in assay of adenylate cyclase inhibition / AR activation (hA3AR [3]; versus A1 and A2AARs): nonselective; also recorded: nonselectively
- Protection against H2O2-induced cytotoxicity in A3AR-transfected HL-1 cells ([1]; LDH assay): highly potent
- IC50 value less than those of monomeric A3AR agonists IB-MECA and Cl-IB-MECA ([1]; A3AR-transfected HL-1 cells, LDH assay): 100- to 200 fold
- Effect on H2O2-induced apoptosis (caspase 3/7 luminescence) [4]: significantly decreased; also recorded: significant protection
- Protection against H2O2-induced cytotoxicity in non-transfected HL-1 cells [2]: did not show cytoprotection

Molecule: CCNC(=O)[C@H]1O[C@@H](n2cnc3c(N)nc(NCCc4ccc(CCC(=O)O)cc4)nc32)[C@H](O)[C@@H]1O [CGS21680, 2-[p-(2-carboxyethyl)phenylethyl-amino]-5′-N-ethylcarboxamidoadenosine]
- Protection against H2O2-induced cytotoxicity in non-transfected HL-1 cells [2]: protected; also recorded: protective
- IC50 ([2]; Mus musculus, HL-1, read-out: Protection from cell death induced by H2O2, untransfected cells, IC50): 7100 ± 2400 nM
